Two molecules from ChEMBL document CHEMBL1909504, “New series of isoniazid hydrazones linked with electron-withdrawing substituents” (Eur J Med Chem, 2011) can be followed below.

Each structure is given as a SMILES string. In brackets after ≈: the same amount, converted by molar mass.

The test system of series [1] is Mycobacterium kansasii. The series can be described thus: Antimycobacterial activity against Mycobacterium kansasii CNTC My 335/80 after 21 days. Format: functional. Particulars: 504 h. The method in brief: (§1)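 MIC in Sula semi-synthetic medium at 37 °C. M. kansasii 6509/96 is a clinical isolate; M. kansasii CNTC My 235/80 comes from the Czech national collection. Compounds were dissolved in DMSO (max. 5% DMSO in water) and tested at 1000, 500, 250, 125, 62, 31, 16, 8, 4, 2 and 1 μmol L⁻¹. MIC was read after 7, 14 and 21 days.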

The subject of series [2] is Mycobacterium kansasii. In words: Antimycobacterial activity against Mycobacterium kansasii 6509/96 isolate after 21 days. The series is classed as functional. As to conditions: 6509/96, 504 h. In a few lines:
as §1

Another series relates to PBMC. The series can be described thus: Cytotoxicity against human PBMC by MTT assay. The series is classed as cell-based. In a few lines: (§2)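 MTT viability assay in RPMI-1640 without phenol red with 10% FCS and 2 mM L-glutamine, at 37 °C and 5% CO₂. HepG2 seeded at 5×10³ cells/well; fresh human PBMC at 2.0×10⁵ cells/well. After 24 h, cells were exposed overnight in serum-free medium, then given MTT (2 mg mL⁻¹) for 4 h. Formazan dissolved in DMSO, OD540 minus OD620, compared with untreated controls. IC50 taken from dose-response curves; two independent experiments, 4–8 parallels.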
(Tetrazolium dyes change colour on reduction, which living cells bring about.)

For series [3], the system named is Mycobacterium kansasii. The series can be described thus: Antimycobacterial activity against Mycobacterium kansasii CNTC My 335/80 after 7 days. As to conditions: 168 h. The series is classed as functional. In a few lines: as §1
Another series concerns HepG2. The series can be described thus: Cytotoxicity against human HepG2 cells by MTT assay. Format: cell-based. In a few lines:
as §2

Series [4] relates to Mycobacterium tuberculosis. The series can be described thus: Antimycobacterial activity against Mycobacterium tuberculosis CNTC My 331/88 ATCC 27294 after 21 days. The series is classed as functional. Particulars: CNTC My 331/88 ATCC 27294, 504 h. The method in brief: (§3)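 Sula semi-synthetic medium at 37 °C. Compounds were dissolved in DMSO (max. 5% DMSO in water) and added to the medium at 1000, 500, 250, 125, 62, 31, 16, 8, 4, 2 and 1 μmol L⁻¹. MIC was read after 7, 14 and 21 days of incubation at 37 °C. Strains came from the Czech National Collection of Type Cultures.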

For series [5], the system named is Mycobacterium avium. The series can be described thus: Antimycobacterial activity against Mycobacterium avium CNTC My 330/88 after 21 days. Particulars: CNTC My 330/88, 504 h. The series is classed as functional. In a few lines:
as §3

The subject of series [6] is Mycobacterium avium. The series can be described thus: Antimycobacterial activity against Mycobacterium avium CNTC My 330/88 after 14 days. Format: functional. As to conditions: CNTC My 330/88, 336 h. The method in brief:
as §3

Series [7] deals with Mycobacterium tuberculosis. The series can be described thus: Antimycobacterial activity against Mycobacterium tuberculosis CNTC My 331/88 ATCC 27294 after 14 days. Format: functional. As to conditions: CNTC My 331/88 ATCC 27294, 336 h. The method in brief:
as §3

Series [8] concerns Mycobacterium kansasii. The series can be described thus: Antimycobacterial activity against Mycobacterium kansasii CNTC My 335/80 after 14 days. Format: functional. As to conditions: 336 h. The method in brief: as §1
The test system of series [9] is Mycobacterium kansasii. In words: Antimycobacterial activity against Mycobacterium kansasii 6509/96 isolate after 7 days. The series is classed as functional. Particulars: 6509/96, 168 h. In a few lines: as §1
Series [10] is described as follows: Selectivity index, ratio of IC50 for human HepG2 cells to MIC for Mycobacterium tuberculosis CNTC My 331/88 ATCC 27294. The series is classed as functional. The method in brief:
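HepG2 human hepatoma cells in RPMI-1640 without phenol red with 10% FCS, 2 mM L-glutamine and gentamycin, at 37 °C and 5% CO₂. Seeded at 5×10³ cells/well and grown 24 h, then treated overnight in serum-free medium. Read-out was MTT (4 h), formazan dissolved in DMSO, OD540 minus OD620. IC50 was taken from dose-response curves, two experiments with 4–8 parallels. MIC was measured in Sula medium.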

Series [11] relates to Mycobacterium kansasii. The series can be described thus: Antimycobacterial activity against Mycobacterium kansasii 6509/96 isolate after 14 days. The series is classed as functional. As to conditions: 6509/96, 336 h. In a few lines:
as §1

Series [12] can be described thus: Stability of compound in methoxyacetate buffer assessed as pseudo-first order rate constant at pH 3.35 by UV-vis spectroscopic analysis. Format: physicochemical. In a few lines:
(§4)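 Hydrolytic stability followed by diode-array UV-vis at 37 ± 0.1 °C on ca. 5×10⁻⁵ mol L⁻¹ solutions. Ionic strength was set to 1 mol L⁻¹ with KCl; buffer pH was checked with a glass electrode. Spectra recorded over 200–500 nm with time. Pseudo-first-order k_obs was fitted from the absorbance-time curve at 267 nm.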

The nature of series [13]: Stability of compound in N-Methylmorpholine buffer assessed as pseudo-first order rate constant at pH 7.86 by UV-vis spectroscopic analysis. Format: physicochemical. The method in brief:
as §4

Series [14] can be described thus: Stability of compound in 0.005 M KOH buffer assessed as pseudo-first order rate constant at pH 11.7 by UV-vis spectroscopic analysis. The series is classed as physicochemical. The method in brief:
as §4

A short description of series [15]: Stability of compound in 0.1 M KOH buffer assessed as pseudo-first order rate constant at pH 13 by UV-vis spectroscopic analysis. Format: physicochemical. The method in brief: as §4
Series [16] is described as follows: Stability of compound in 0.01 M HCl buffer assessed as pseudo-first order rate constant at pH 2 by UV-vis spectroscopic analysis. The series is classed as physicochemical. The method in brief:
as §4

Series [17] in a line: Stability of compound in phosphate buffer assessed as pseudo-first order rate constant at pH 5.81 by UV-vis spectroscopic analysis. Format: physicochemical. In a few lines: as §4
Series [18] is described as follows: Stability of compound in TRIS buffer assessed as pseudo-first order rate constant at pH 8.92 by UV-vis spectroscopic analysis. Format: physicochemical. In a few lines:
as §4

The nature of series [19]: Stability of compound in acetate buffer assessed as pseudo-first order rate constant at pH 4.55 by UV-vis spectroscopic analysis. Format: physicochemical. The method in brief: as §4
Series [20] is described as follows: Stability of compound in 0.0005 HCl buffer assessed as pseudo-first order rate constant at pH 3.3 by UV-vis spectroscopic analysis. Format: physicochemical. In a few lines:
as §4

The nature of series [21]: Stability of compound in carbonate buffer assessed as pseudo-first order rate constant at pH 9.71 by UV-vis spectroscopic analysis. Format: physicochemical. The method in brief: as §4
A short description of series [22]: Stability of compound in 0.007 M HCl buffer assessed as pseudo-first order rate constant at pH 2.16 by UV-vis spectroscopic analysis. The series is classed as physicochemical. In a few lines:
as §4

The nature of series [23]: Stability of compound in 0.005 M HCl buffer assessed as pseudo-first order rate constant at pH 2.3 by UV-vis spectroscopic analysis. The series is classed as physicochemical. The method in brief:
as §4

The nature of series [24]: Stability of compound in imidazole buffer assessed as pseudo-first order rate constant at pH 7.23 by UV-vis spectroscopic analysis. The series is classed as physicochemical. In a few lines:
as §4

Series [25] can be described thus: Stability of compound in 0.001 HCl buffer assessed as pseudo-first order rate constant at pH 3 by UV-vis spectroscopic analysis. The series is classed as physicochemical. The method in brief:
as §4

With `O=C(N/N=C/Nc1cc(Cl)ccc1O)c1ccncc1`, the MIC worked out at 250 µM (≈ 72.7 µg/mL) against Mycobacterium kansasii [1]; 32 µM (≈ 9.3 µg/mL) in the series with Mycobacterium kansasii [2]; 125 µM (≈ 36.3 µg/mL) in the series with Mycobacterium kansasii [3]; 2 µM (≈ 0.581 µg/mL) in series [4]; 500 µM (≈ 145 µg/mL) in the series on Mycobacterium avium [5]; 500 µM (≈ 145 µg/mL) against Mycobacterium avium [6]. Further, the MIC in [7] was 2 µM (≈ 0.581 µg/mL); against Mycobacterium kansasii [8], 250 µM (≈ 72.7 µg/mL); against Mycobacterium kansasii [9] it was 8 µM (≈ 2.33 µg/mL); against Mycobacterium kansasii [11], 16 µM (≈ 4.65 µg/mL). Further, the IC50 with PBMC worked out at 75 µM; in the series on HepG2, 21.8 µM. For the same molecule, the Ratio in series [10] stood at 10.9.

In the case of `O=C(N/N=C/Nc1ccc(Br)c(F)c1)c1ccncc1`, the MIC in the series on Mycobacterium kansasii [1] amounted to 250 µM (≈ 84.3 µg/mL); with Mycobacterium kansasii [2], 16 µM (≈ 5.39 µg/mL); with Mycobacterium kansasii [3] it was 62.5 µM (≈ 21.1 µg/mL); in series [4] it was 1 µM (≈ 0.337 µg/mL); in the series on Mycobacterium avium [5] it was 250 µM (≈ 84.3 µg/mL); against Mycobacterium avium [6], 250 µM (≈ 84.3 µg/mL). Moreover, the MIC in [7] is 1 µM (≈ 0.337 µg/mL); in the series on Mycobacterium kansasii [8], 250 µM (≈ 84.3 µg/mL); in the series with Mycobacterium kansasii [9], 8 µM (≈ 2.7 µg/mL); against Mycobacterium kansasii [11], 8 µM (≈ 2.7 µg/mL). In addition, the values for the IC50 in the series on PBMC and with HepG2 were 326 µM and 162 µM, respectively. Also, the Activity in series [12] amounted to 0.000425 s⁻¹; in series [13] it was 0.000012 s⁻¹; in [14], 0.00011 s⁻¹; in series [15], 0.0000691 s⁻¹; in series [16] it was 0.00285 s⁻¹; in [17] it was 0.000071 s⁻¹. The Activity in series [18] is 0.000055 s⁻¹; in series [19], 0.000114 s⁻¹; in series [20] it was 0.000322 s⁻¹; in series [21] it was 0.0000445 s⁻¹; in series [22], 0.00192 s⁻¹; in series [23], 0.0017 s⁻¹. Further, the Activity in series [24] worked out at 0.000013 s⁻¹; in series [25] it was 0.000514 s⁻¹. Moreover, in series [10], the Ratio is 162.

One may read the MIC as the lowest concentration found to suppress growth. A higher MIC goes with weaker potency. A word on the IC50: it is the concentration needed to halve the response being measured. Read a low IC50 as greater potency in that assay.
